Laboratory results from paper PMC5193105 (Proteins, 2016).

Legend:
wildtype hPFKFB2 = wildtype hPFKFB2 (Homo sapiens, UniProt O60825); experiment: 2-kinase inhibition assay; type: biochemical; conditions: wild-type; for Ki: Citrate Kis
Procedure, shortened: (§1)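 His-tagged enzyme was expressed in E. coli BL21 C41(DE3) and purified by Ni-NTA then SP Sepharose. Step 1 used 130 nM enzyme in 20 mM TES pH 8.0, 1 mM DTT, 2 mM MgCl2 and 0.5% tween, with varied citrate, ATP and Fru-6-P (fixed substrate 250 μM), for 10 min at 25°C. Reactions were KOH-stopped and neutralized. Fru-2,6-P2 was read by PPi-PFK/aldolase/TPI/[…] coupling as A340 over 30 min. Constants came from non-linear regression.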

hPFKFB2 Y428A mutant = hPFKFB2 Y428A mutant (Homo sapiens, UniProt O60825, Y428A); experiment: 2-kinase inhibition assay; type: biochemical; conditions: for Ki: Citrate Kis
Procedure, shortened: as §1

[1] = variable substrate ATP, fixed substrate F6P 250μM
[2] = Y428A, variable substrate ATP, fixed substrate F6P 250μM

Chain of wildtype hPFKFB2 (O60825 whole entry): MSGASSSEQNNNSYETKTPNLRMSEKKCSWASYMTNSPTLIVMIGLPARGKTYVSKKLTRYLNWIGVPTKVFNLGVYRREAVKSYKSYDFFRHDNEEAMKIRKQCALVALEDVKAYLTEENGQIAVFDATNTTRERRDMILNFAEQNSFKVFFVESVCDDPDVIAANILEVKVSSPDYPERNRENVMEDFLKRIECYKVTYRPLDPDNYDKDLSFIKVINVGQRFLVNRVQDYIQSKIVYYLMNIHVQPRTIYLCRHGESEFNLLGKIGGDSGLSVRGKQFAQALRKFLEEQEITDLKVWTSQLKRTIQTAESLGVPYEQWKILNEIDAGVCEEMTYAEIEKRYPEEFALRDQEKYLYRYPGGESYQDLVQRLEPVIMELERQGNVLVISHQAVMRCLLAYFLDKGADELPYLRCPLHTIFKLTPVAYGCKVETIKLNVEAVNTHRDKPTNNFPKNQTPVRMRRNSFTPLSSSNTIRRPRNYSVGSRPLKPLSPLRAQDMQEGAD
Chain of hPFKFB2 Y428A mutant (O60825 whole entry Y428A): as the sequence (O60825 whole entry) above, with Y428A counted along it

SMILES: Nc1ncnc2c1ncn2[C@@H]1O[C@H](COP(=O)(O)OP(=O)(O)OP(=O)(O)O)[C@@H](O)[C@H]1O [ATP]
- KmATP (wildtype hPFKFB2): 38.8 ± 5.3 µM
- KmATP (hPFKFB2 Y428A mutant; Y428A): 40.7 ± 4.2 µM

SMILES: O=C(O)CC(O)(CC(=O)O)C(=O)O [Citrate]
- Ki (wildtype hPFKFB2; [1]): 50.2 µM
- Ki (wildtype hPFKFB2; variable substrate F6P, fixed substrate ATP 250μM): 80.3 ± 6.5 µM
- Citrate Kii (wildtype hPFKFB2; [1]): 58.75 ± 9.9 µM
- inhibition mechanism (in words) (wildtype hPFKFB2; versus ATP): non-competitive inhibitor
- inhibition mechanism (in words) (wildtype hPFKFB2; versus F6P): competitive inhibitor
- Ki (hPFKFB2 Y428A mutant; [2]): 2.43 ± 1 µM
- Ki (hPFKFB2 Y428A mutant; Y428A, variable substrate F6P, fixed substrate ATP 250μM): 67.3 ± 4.2 µM
- increase in affinity for the inhibitor, Y428A versus wild-type (hPFKFB2 Y428A mutant; Kis with ATP as variable substrate, from 50.2 μM to 2.4 μM): 20 fold
- Citrate Kii (hPFKFB2 Y428A mutant; [2]): 3.05 ± 1.4 µM

SMILES: O=C(CO)[C@@H](O)[C@H](O)[C@H](O)COP(=O)(O)O [F6P, fructose-6-phosphate]
- KmF6P (wildtype hPFKFB2): 80.3 ± 7.6 µM
- KmF6P (hPFKFB2 Y428A mutant; Y428A): 13.8 ± 4.3 µM
- increase in affinity for Fru-6-P, Y428A versus wild-type (hPFKFB2 Y428A mutant; from Km values): 6 fold
